Screening results as filed in PubChem BioAssay.
T cruzi growth-1: T. cruzi proliferation inhibition; T. cruzi beta-gal in NIH3T3, GalScreen luminescence, 90 h; inhibition, % at 8.34 µM; 77,000 compounds, 5.9% hits; AID 624255;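 active = mean inhibition above about 93%, with at least 55% of replicates each passing it, limit read from the data, passing the limit was not always enough; inconclusive = only one of those two conditions holds; inactive = neither condition holds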
IDH1 mut inh: blocks human IDH1 R132H reductase activity | O75874 | diaphorase/resazurin fluorescence, 60 min | inhibition, % at 10 µM | 70,000 compounds, 0.18% hits; in the data active = inhibition above about 34%; inconclusive = no clear call, values can overlap the other calls; inactive = below about 11%
GASC1 inh: KDM4C (human) demethylase inhibition. Q9H3R0. GST-KDM4C 2-372, H3K9me3 peptide, LANCE TR-FRET. 96,000 compounds, 0.15% hits. inhibition, % at 12.5 µM;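 active = mean replicate inhibition above about 25%, with at least 55% of replicates also reaching it, limit read from the data, passing the limit was not always enough; inconclusive = only one of those two conditions met; inactive = neither condition met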
Target sequence (Q9H3R0 2-372 limits assumed): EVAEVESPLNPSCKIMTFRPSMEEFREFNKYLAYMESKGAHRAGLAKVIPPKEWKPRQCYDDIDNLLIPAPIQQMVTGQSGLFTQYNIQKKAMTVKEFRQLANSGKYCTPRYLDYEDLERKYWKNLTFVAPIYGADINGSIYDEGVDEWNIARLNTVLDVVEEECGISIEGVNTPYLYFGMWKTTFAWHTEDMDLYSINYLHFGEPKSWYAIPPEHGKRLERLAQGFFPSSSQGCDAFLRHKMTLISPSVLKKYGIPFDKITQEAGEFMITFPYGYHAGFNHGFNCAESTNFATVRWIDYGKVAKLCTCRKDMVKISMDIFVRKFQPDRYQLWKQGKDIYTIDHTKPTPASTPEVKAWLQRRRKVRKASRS
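System: N-terminal GST-fused human GASC-1 (KDM4C) fragment, residues 2-372 / Amount: 10 nM GST-KDM4C in enzyme reaction / Also added: H3K9me3 peptide with Fe(II)/2OG / Times: 30 min demethylation and 1 h detection at room temperature / Signal: LANCE TR-FRET / Read-out basis: Fall in 671/618 emission ratio as inhibition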
T cruzi growth-2: Trypanosoma cruzi proliferation inhibition; T. cruzi beta-gal in NIH3T3, GalScreen luminescence, 90 h; AID 651739; shares compounds with T cruzi growth-1; inhibition, % at 8.35 µM; 5,600 compounds, 72% hits;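 active = mean replicate inhibition above about 95% and at least 55% of replicates individually reaching it, limit read from the data; inconclusive = only one of the two criteria is met; inactive = neither criterion is met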
T cruzi growth-3: Trypanosoma cruzi proliferation inhibition | inhibition, % at 2.09 µM | 5,600 compounds, 21% hits | AID 651740 | shares compounds with T cruzi growth-1 | T. cruzi beta-gal in NIH3T3, GalScreen luminescence, 90 h;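 active = mean inhibition above about 95%, with at least 55% of replicates also reaching it, limit read from the data; inconclusive = meets just one of the two conditions; inactive = meets neither condition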
3T3 cytotox: NIH/3T3 (mouse) viability loss; shares compounds with T cruzi growth-1; NIH/3T3 viability, CellTiter-Glo ATP luminescence, 90 h; cytotoxicity (signal decrease), % at 8.35 µM; 5,600 compounds, 14% hits; AID 651742;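 active = mean signal decrease across replicates above about 35% based on untreated-well scatter, with enough replicates individually passing, limit read from the data; inconclusive = no rule stated though some were filed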
3T3 cytotox 2: cytotoxicity in mouse NIH/3T3 fibroblasts | shares compounds with T cruzi growth-1 | NIH/3T3 viability, CellTiter-Glo ATP luminescence, 90 h | inhibition, % at 24.9 µM | 5,600 compounds, 56% hits | AID 651744;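 active = mean loss of cell viability signal at or above a set limit, and enough replicates individually reaching it; inconclusive = meets only the mean limit or only the replicate share; inactive = meets neither condition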
A number is an active result; - = inactive; ? = inconclusive; . = not tested or not shown; ! = repeats disagree. The full list was thinned out, with hits kept by preference.

SMILES	T cruzi growth-1	IDH1 mut inh	GASC1 inh	T cruzi growth-2	T cruzi growth-3	3T3 cytotox	3T3 cytotox 2
O=C(C[C@H]1CC[C@H]2[C@@H](COC[C@@H](O)CN2C(=O)Nc2ccc(Cl)c(Cl)c2)O1)NCc1ccc(Cl)cc1	-	.	-	.	.	.	.
CCCNC(=O)N1CCC2(CC1)CN(C(=O)CC1CC1)[C@H](CO)c1[nH]c3cc(OC)ccc3c12	.	.	-	.	.	.	.
CCCNC(=O)N1[C@H](C#N)[C@@H](c2ccc(-c3cccc(OC)c3)cc2)[C@@H]1CO	-	.	-	.	.	.	.
Cc1ccc(S(=O)(=O)Nc2ccc3c(c2)C(=O)N([C@@H](C)CO)C[C@@H](C)[C@@H](CN(C)C(=O)Nc2ccc(C(F)(F)F)cc2)OCCCC[C@@H](C)O3)cc1	98	-	-	104	112	-	-
O=C(c1cccc(F)c1)N1CCCCN2[C@H](CO)[C@@H](c3ccc(/C=C/c4ccccc4)cc3)[C@@H]2C1	109	.	-	100	-	-	-
C[C@H](CO)N1C[C@H](C)[C@@H](CN(C)Cc2cccc(F)c2)Oc2cc(-c3ccccc3)ccc2S1(=O)=O	106.8	.	-	-	-	43.4	100.6
COC(=O)C1=C[C@@H](O)[C@@H](O)[C@H](O[C@@H]2O[C@H](COC(=O)/C=C/c3ccccc3)[C@@H](O)[C@H](O)[C@H]2O)C1	.	-	.	.	.	.	.
Cc1noc(C)c1NC(=O)N(C)C[C@H]1Oc2c(NC(=O)C3CCCCC3)cccc2C(=O)N([C@H](C)CO)C[C@@H]1C	-	.	-	.	.	.	.
Cc1c(NC(=O)COc2ccc(Br)cc2)cccc1-c1nc2ncccc2o1	.	-	.	.	.	.	.
O=C(C[C@@H]1CC[C@@H](NS(=O)(=O)c2ccccc2)[C@@H](CO)O1)NCc1ccncn1	-	-	-	.	.	.	.
COc1ccc(NC(=O)Nc2ccc3c(c2)C(=O)N([C@H](C)CO)C[C@H](C)[C@H](CN(C)C(=O)Nc2ccccc2)OCCCC[C@@H](C)O3)cc1	-	.	-	.	.	.	.
C[C@@H]1CCCCO[C@H](CN(C)C(=O)Nc2ccc(F)cc2)[C@H](C)CN([C@@H](C)CO)C(=O)c2cc(NC(=O)NC3CCCCC3)ccc2O1	-	-	-	.	.	.	.
N#C[C@@H]1[C@@H](c2ccc(-c3cccc(F)c3)cc2)[C@H](CO)N1c1nc(-c2ccccc2)cs1	.	.	-	.	.	.	.
CCCC(=O)Nc1ccc2c(c1)OC[C@@H](C)N(Cc1ccncc1)C[C@H](C)[C@H](OC)CN(C)C2=O	-	-	-	.	.	.	.
COc1ccc(NC(=O)N[C@@H]2CC[C@@H](CCn3cc(-c4ccc(F)cc4)nn3)O[C@H]2CO)cc1	.	-	-	.	.	.	.
CO[C@H]1CN(C)C(=O)c2cc(NC(=O)C3CCC3)ccc2OC[C@H](C)N(Cc2cccnc2)C[C@@H]1C	-	-	-	.	.	.	.
CCc1csc(N2[C@H](CO)[C@H](c3ccc(-c4cccc(F)c4)cc3)[C@@H]2C#N)n1	-	.	-	.	.	.	.
COc1ccccc1C#Cc1ccc([C@@H]2[C@H]3CN(C(=O)C4CCCC4)CCCCN3[C@H]2CO)cc1	95	.	.	-	97	86	104
O=C(C[C@H]1CC[C@H]2[C@@H](COC[C@H](O)CN2CCC(F)(F)F)O1)NCc1ccc(Oc2ccccc2)cc1	108	.	-	104	-	-	-
C[C@@H]1CN([C@H](C)CO)C(=O)Cc2cc(NC(=O)C3CC3)ccc2O[C@H]1CN(C)Cc1ccc(-c2ccccc2)cc1	-	-	-	.	.	.	.
CC(C)CC#Cc1cnc2c(c1)C(=O)N([C@@H](C)CO)C[C@@H](C)[C@H](CN(C)S(C)(=O)=O)O2	-	-	-	.	.	.	.
COc1ccc(S(=O)(=O)N(C)C[C@@H]2OCCCC[C@H](C)Oc3ccc(NS(=O)(=O)c4ccccc4)cc3C(=O)N([C@H](C)CO)C[C@@H]2C)cc1	-	-	-	.	.	.	.
C[C@H]1CN([C@@H](C)CO)C(=O)c2cc(NC(=O)NC3CCCCC3)ccc2O[C@H]1CN(C)Cc1ccc2c(c1)OCO2	?	-	-	104	99	?	41
Cc1ccc(S(=O)(=O)Nc2ccc3c(c2)C(=O)N([C@H](C)CO)C[C@H](C)[C@H](CN(C)C(=O)C2CCCCC2)OCCCC[C@H](C)O3)cc1	-	-	-	.	.	.	.
C[C@H]1CN([C@@H](C)CO)S(=O)(=O)c2ccc(-c3cccc(F)c3)cc2O[C@@H]1CN(C)S(=O)(=O)c1ccc(F)cc1	127	.	-	105	104	57	38
O=C(C[C@H]1CC[C@H](NS(=O)(=O)c2ccc(F)cc2)[C@@H](CO)O1)NC1CCC1	-	-	-	.	.	.	.
